Results from ChEMBL document CHEMBL3286184, “Antiplasmodial activity of synthetic ellipticine derivatives and an isolated analog” (Bioorg Med Chem Lett, 2014).
Where a name gives a salt, the structure may show the parent alone. Activity calls are given as the source filed them. No cut-off for these calls is given here.

Key:
[1] = test system: Plasmodium falciparum; experiment: Antiplasmodial activity against multi-drug resistant Plasmodium falciparum K1 in human erythrocytes assessed as growth inhibition after 48 hrs by optical microscopy; assay type: functional, organism-based; conditions: K1, 48 h
Outline: (§1)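 Parasites were kept in continuous culture by the Trager and Jensen method. The microtest used 1–2% initial parasitemia and 3% hematocrit. Samples came from 5 mg/mL DMSO stocks, serially diluted in complete medium and added to parasitized red cells in triplicate. Plates were incubated 48 h at 37°C and read by optical microscopy. Growth inhibition % = 100[1 − (parasitemia with sample/parasitemia of untreated controls)].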

[2] = test system: Plasmodium falciparum; experiment: Antiplasmodial activity against drug susceptible Plasmodium falciparum 3D7 NF54 isolate in human erythrocytes assessed as growth inhibition after 48 hrs by optical microscopy; assay type: functional, organism-based; conditions: 3D7 NF54, 48 h; outline: as §1
[3] = test system: Plasmodium berghei; experiment: Antimalarial activity against Plasmodium berghei infected in mouse assessed as suppression of parasitemia at 10 mg/kg, po by Peters 4 day suppressive test; assay type: functional; conditions: 96 h
[4] = test system: Plasmodium berghei; experiment: Antimalarial activity against Plasmodium berghei infected in mouse assessed as mouse mean survival time at 50 mg/kg, po; assay type: functional
[5] = Selectivity index, ratio of IC50 for mouse macrophages to IC50 for Plasmodium falciparum
[6] = test system: Plasmodium falciparum; experiment: Antiplasmodial activity against Plasmodium falciparum; assay type: functional, organism-based
Outline: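 P. falciparum (K1 and 3D7) kept in continuous Trager–Jensen culture and tested at 1–2% initial parasitemia and 3% hematocrit. DMSO stocks (5 mg/mL) were diluted in complete medium across a 100–0.006 range and tested in triplicate for 48 h at 37°C. Growth was read by optical microscopy as IGP% = 100[1 − (parasitemia with sample / untreated control parasitemia)].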

[7] = Cytotoxicity against mouse macrophages after 18 hrs by MTT assay; assay type: cell-based; conditions: Macrophage
[8] = test system: Plasmodium berghei; experiment: Antimalarial activity against Plasmodium berghei infected in mouse assessed as suppression of parasitemia at 50 mg/kg, po after 5 to 7 days; assay type: functional
[9] = test system: Plasmodium berghei; experiment: Antimalarial activity against Plasmodium berghei infected in mouse assessed as suppression of parasitemia at 10 mg/kg, po after 5 to 7 days; assay type: functional
[10] = test system: MRC5; experiment: Cytotoxicity against human MRC5 cells after 48 hrs by Alamar blue assay; assay type: cell-based; conditions: MRC5, 48 h
Outline: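 MRC-5 fetal lung fibroblasts were grown in DMEM with 10% FBS, 2 mM glutamine and penicillin/streptomycin at 37°C under 5% CO2, seeded at 10^4 cells/well, and dosed with DMSO-dissolved compounds after 24 h for 48 h. Negative controls had 0.1% DMSO. Alamar Blue was added 2 h before the end, with fluorescence read at 530–560 nm excitation and 590 nm emission.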

[11] = test system: Plasmodium berghei; experiment: Antimalarial activity against Plasmodium berghei infected in mouse assessed as total elimination of parasitemia at 50 mg/kg, po after 5 to 7 days; assay type: functional, organism-based; parameters: dose 50 mg/kg

Structure (SMILES)	IC50 [1] [µM]	IC50 [2] [µM]	IC50 ([6]; Plasmodium falciparum) [µM]	IC50 [7] [µM]	further results
Cc1c2ccncc2c(C)c2c1[nH]c1ccccc12 [ELLIPTECINE]	0.81	0.35	1.13	> 140	inhibition in vivo at 10 mg/kg [3]: 70%; MST [4]: >40 days; Ratio IC50 [5]: >290
C=C[C@H]1CN2CC[C@H]1C[C@H]2[C@H](O)c1ccnc2ccc(OC)cc12 [QUININE SULFATE]	0.12	0.15		> 140	
Cc1c2c(c(C)c3c1[nH]c1ccccc13)C=NCC2			1.01		
Cc1nccc2c(C)c3[nH]c4ccccc4c3cc12		1.2		> 140	inhibition in vivo at 50 mg/kg [8]: 90%; Ratio IC50 [5]: >290; inhibition in vivo at 10 mg/kg [9]: 48%
Cc1c2c(c(C)c3c1[nH]c1ccccc13)CN(C)CC2	4.2	13			IC50 [10]: > 50 µg/mL
Cc1c2ccncc2c(C)c2c1[nH]c1ccc([N+](=O)[O-])cc12	0.55				
Cc1c2ccncc2c(C)c2c1[nH]c1c([N+](=O)[O-])cccc12	13	17			IC50 [10]: > 50 µg/mL
Cc1c2ccncc2c(C)c2c1[nH]c1ccccc12 [listing 1 of 2 here]					inhibition [11]: Active
CCN(CC)CCCC(C)Nc1ccnc2cc(Cl)ccc12 (stereo not drawn) [CHLOROQUINE PHOSPHATE]				> 140	
Cc1c2ccncc2c(C)c2c1[nH]c1ccc(O)cc12			0.3		
COc1ccc2[nH]c3c(C)c4ccncc4c(C)c3c2c1			1.15		
Cc1c2ccncc2c(C)c2c1[nH]c1ccccc12 [listing 2 of 2 here]					IC50 [6]: 0.6 µM
